In ChEMBL document CHEMBL1154362, “Lead optimization and structure-based design of potent and bioavailable deoxycytidine kinase inhibitors” (Bioorg Med Chem Lett, 2009):

Target: Deoxycytidine kinase (Homo sapiens, UniProt P27707)
Assay: Inhibition of human deoxycytidine kinase by lysate filter binding assay
Details: not given

Deoxycytidine kinase, sequence (P27707 whole entry): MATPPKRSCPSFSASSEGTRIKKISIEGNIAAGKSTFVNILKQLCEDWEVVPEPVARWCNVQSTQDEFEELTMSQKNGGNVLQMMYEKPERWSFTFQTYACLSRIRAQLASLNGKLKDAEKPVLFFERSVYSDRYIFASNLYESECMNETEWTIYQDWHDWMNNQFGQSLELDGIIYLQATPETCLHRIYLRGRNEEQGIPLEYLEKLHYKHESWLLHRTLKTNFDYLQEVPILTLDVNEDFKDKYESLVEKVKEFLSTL

Row | SMILES | IC50 [nM]
1 | CS(=O)(=O)c1ccc(-c2cccc(S(=O)(=O)N[C@H]3CC[C@H](n4cc(F)c(N)nc4=O)C3)c2)cc1 | 63
2 | Nc1nc(=O)n([C@H]2CC[C@H](NS(=O)(=O)c3cccc(-c4ccc(Cl)cc4Cl)c3)C2)cc1F | 21
3 | Nc1nc(=O)n([C@H]2CC[C@H](NS(=O)(=O)c3cccc(-c4ccc(C(=O)O)cc4)c3)C2)cc1F | 15300
4 | Nc1nc(=O)n([C@H]2CC[C@H](NC(=O)c3cccc(-c4ccccc4)c3)C2)cc1F | 260
5 | Nc1nc(=O)n([C@H]2CC[C@H](NS(=O)(=O)c3cccc(-c4ccc(Cl)cc4)c3)C2)cc1F | 51
6 | Nc1nc(=O)n([C@H]2CC[C@H](NS(=O)(=O)c3cccc(Br)c3)C2)cc1F | 1900
7 | Cc1cc(Cl)ccc1-c1cccc(C(=O)N[C@H]2CC[C@H](n3cc(F)c(N)nc3=O)C2)c1 | 21
8 | Cc1ccc(-c2cccc(S(=O)(=O)N[C@H]3CC[C@H](n4cc(F)c(N)nc4=O)C3)c2)cc1 | 110

Continued, values first:

Row | IC50 [nM] | SMILES
9 | 79 | Nc1nc(=O)n([C@H]2CC[C@H](NS(=O)(=O)c3cccc(-c4cccc(Cl)c4)c3)C2)cc1F
10 | 89 | NC(=O)c1ccc(-c2cccc(S(=O)(=O)N[C@H]3CC[C@H](n4cc(F)c(N)nc4=O)C3)c2)cc1
11 | 2700 | Nc1nc(=O)n([C@H]2CC[C@H](NS(=O)(=O)c3ccc(Br)cc3)C2)cc1F
12 | 3200 | Nc1nc(=O)n([C@H]2CC[C@H](NS(=O)(=O)c3ccc([N+](=O)[O-])cc3)C2)cc1F

Tested on: not listed separately
Assay: AUC ((0 to infinity)) in mouse at 10 mg/kg, po
Type: ADME, organism-based
Design: time infinity, dose 10 mg/kg, route oral
Details: plasma
Procedure, shortened: (§1)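 Mouse PK: single doses of 10 mpk po and 1 mpk iv, with blood sampled to measure compound levels. Clearance and volume came from the iv dose. AUC to infinity, Cmax and other parameters came from the po dosing data.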

Row | AUC(0-inf) [µM·h] | SMILES
13 | 5.2 | Nc1nc(=O)n([C@H]2CC[C@H](NS(=O)(=O)c3cccc(-c4ccc(Cl)cc4)c3)C2)cc1F
14 | 10.8 | Cc1cc(Cl)ccc1-c1cccc(C(=O)N[C@H]2CC[C@H](n3cc(F)c(N)nc3=O)C2)c1

Tested on: not listed separately
Assay: Cmax in mouse at 10 mg/kg, po
Type: ADME, organism-based
Design: dose 10 mg/kg, route oral
Details: in vivo
Procedure, shortened: as §1

Row | Cmax [µM] | SMILES
15 | 1 | Nc1nc(=O)n([C@H]2CC[C@H](NS(=O)(=O)c3cccc(-c4ccc(Cl)cc4)c3)C2)cc1F
16 | 10.1 | Cc1cc(Cl)ccc1-c1cccc(C(=O)N[C@H]2CC[C@H](n3cc(F)c(N)nc3=O)C2)c1

Tested on: not listed separately
Assay: Half life in mouse at 10 mg/kg, po
Type: ADME, organism-based
Design: dose 10 mg/kg, route oral
Details: in vivo
Procedure, shortened: as §1

Row | half-life [h] | SMILES
17 | 2.1 | Nc1nc(=O)n([C@H]2CC[C@H](NS(=O)(=O)c3cccc(-c4ccc(Cl)cc4)c3)C2)cc1F
18 | 1.3 | Cc1cc(Cl)ccc1-c1cccc(C(=O)N[C@H]2CC[C@H](n3cc(F)c(N)nc3=O)C2)c1

Tested on: not listed separately
Assay: Tmax in mouse at 10 mg/kg, po
Type: ADME, organism-based
Design: dose 10 mg/kg, route oral
Details: in vivo
Procedure, shortened: as §1

Row | Tmax [h] | SMILES
19 | 2 | Nc1nc(=O)n([C@H]2CC[C@H](NS(=O)(=O)c3cccc(-c4ccc(Cl)cc4)c3)C2)cc1F
20 | 0.3 | Cc1cc(Cl)ccc1-c1cccc(C(=O)N[C@H]2CC[C@H](n3cc(F)c(N)nc3=O)C2)c1

Tested on: not listed separately
Assay: Bioavailability in mouse at 10 mg/kg, po
Type: ADME, organism-based
Details: in vivo
Procedure, shortened: as §1

Row | bioavailability [%] | SMILES
21 | 58 | Cc1cc(Cl)ccc1-c1cccc(C(=O)N[C@H]2CC[C@H](n3cc(F)c(N)nc3=O)C2)c1

Tested on: not listed separately
Assay: Terminal volume of distribution in mouse at 1 mg/kg, iv
Type: ADME, organism-based
Design: dose 1 mg/kg, route intravenous
Details: in vivo, read-out: Vz
Procedure, shortened: as §1

Row | Vd [L/kg] | SMILES
22 | 16 | Nc1nc(=O)n([C@H]2CC[C@H](NS(=O)(=O)c3cccc(-c4ccc(Cl)cc4)c3)C2)cc1F
23 | 1.6 | Cc1cc(Cl)ccc1-c1cccc(C(=O)N[C@H]2CC[C@H](n3cc(F)c(N)nc3=O)C2)c1

Tested on: not listed separately
Assay: Clearance in mouse at 1 mg/kg, iv
Type: ADME, organism-based
Design: dose 1 mg/kg, route intravenous
Details: in vivo
Procedure, shortened: as §1

Row | clearance [mL/min/kg] | SMILES
24 | 140 | Nc1nc(=O)n([C@H]2CC[C@H](NS(=O)(=O)c3cccc(-c4ccc(Cl)cc4)c3)C2)cc1F
25 | 20 | Cc1cc(Cl)ccc1-c1cccc(C(=O)N[C@H]2CC[C@H](n3cc(F)c(N)nc3=O)C2)c1
